Changes are numbered by the printed parent chain. Names and notes keep the numbering of the source. “Also recorded” adds a separate entry of the source.
How the values were obtained:
[1] = molecular target: T1, AtDLK2 (Arabidopsis thaliana, UniProt F4J6L0); settings: ref Végh et al., 2017; cited from earlier work
T1 sequence (F4J6L0 1-273): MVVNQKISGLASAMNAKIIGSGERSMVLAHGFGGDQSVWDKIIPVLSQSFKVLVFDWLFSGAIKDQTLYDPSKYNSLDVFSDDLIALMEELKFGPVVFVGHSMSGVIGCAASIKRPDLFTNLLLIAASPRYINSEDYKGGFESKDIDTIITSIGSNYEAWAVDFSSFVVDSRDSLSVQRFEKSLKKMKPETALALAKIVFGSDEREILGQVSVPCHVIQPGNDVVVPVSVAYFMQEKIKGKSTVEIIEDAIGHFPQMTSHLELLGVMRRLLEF

[2] = molecular target: T1, AtDLK2; settings: at high concentrations; ref Végh et al., 2017; cited from earlier work
[3] = molecular target: T2, AtD14 (Arabidopsis thaliana, UniProt Q9SQR3); assay: Inhibition of AtD14 enzymatic activity on pNP acetate; assay type: biochemical; settings: for inhibition of the enzymatic activity of AtD14 (in words): pNP acetate as substrate
T2 sequence (Q9SQR3 1-267): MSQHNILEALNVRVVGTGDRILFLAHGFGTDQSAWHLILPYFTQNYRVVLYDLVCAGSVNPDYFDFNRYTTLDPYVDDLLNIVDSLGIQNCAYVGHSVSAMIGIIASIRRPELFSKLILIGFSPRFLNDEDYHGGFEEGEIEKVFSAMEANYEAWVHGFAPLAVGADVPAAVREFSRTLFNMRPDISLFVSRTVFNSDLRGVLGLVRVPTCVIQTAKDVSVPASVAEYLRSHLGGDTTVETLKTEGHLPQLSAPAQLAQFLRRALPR

[4] = molecular target: T3, AtKAI2 (Arabidopsis thaliana, UniProt Q9SZU7); assay: Inhibition of AtKAI2 enzymatic activity on pNP acetate; assay type: biochemical; settings: for inhibition of the enzymatic activity of AtKAI2 (in words): pNP acetate as substrate
T3 sequence (Q9SZU7 1-270): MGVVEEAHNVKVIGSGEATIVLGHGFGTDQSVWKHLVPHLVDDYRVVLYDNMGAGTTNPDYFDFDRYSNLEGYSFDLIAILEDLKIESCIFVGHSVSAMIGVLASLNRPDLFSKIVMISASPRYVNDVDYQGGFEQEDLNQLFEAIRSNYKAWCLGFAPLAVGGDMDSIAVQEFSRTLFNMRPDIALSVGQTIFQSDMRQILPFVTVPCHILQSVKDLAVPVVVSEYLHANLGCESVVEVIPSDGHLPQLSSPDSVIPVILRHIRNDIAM

[5] = molecular target: T4, AtDLK2 wt (Arabidopsis thaliana, UniProt F4J6L0); assay: Differential scanning fluorimetry, AtDLK2 wt; assay type: binding
T4 sequence (F4J6L0 1-273): T1 sequence (F4J6L0 1-273)

[6] = molecular target: T5, AtDLK2 F167L (Arabidopsis thaliana, UniProt F4J6L0, F167L); assay: Differential scanning fluorimetry, AtDLK2 F167L; assay type: binding
T5 sequence (F4J6L0 1-273 F167L): T1 sequence (F4J6L0 1-273) with F167L
Summary of the method: (§1)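 Recombinant protein was expressed in E. coli BL21(DE3), GST-affinity captured, tag removed by on-column HRV3 protease, then size-exclusion purified. DSF used 10 μg protein with rac-GR24 and 3× (final) Sypro Orange in 20 mM TRIS-HCl, 30 mM NaCl, 1 mM TCEP-HCl, pH 7.7. Heating ran 25–95°C at 1°C per minute, in triplicate, and was read from the denaturation curve and its derivative.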

[7] = molecular target: T6, AtDLK2 F167A (Arabidopsis thaliana, UniProt F4J6L0, F167A); assay: Differential scanning fluorimetry, AtDLK2 F167A; assay type: binding
T6 sequence (F4J6L0 1-273 F167A): T1 sequence (F4J6L0 1-273) with F167A
Summary of the method: as §1

[8] = molecular target: T2, AtD14; assay: Differential scanning fluorimetry, AtD14; assay type: binding
Summary of the method: as §1

[9] = molecular target: T2, AtD14; settings: substrate rac‐GR24; ref Zhao et al., 2013; cited from earlier work
[10] = system: AtDLK2 wt; assay: Michaelis–Menten kinetics on para‐nitrophenyl acetate, AtDLK2 wt; assay type: biochemical, Arabidopsis thaliana; settings: substrate pNP acetate
[11] = molecular target: T6, AtDLK2 F167A; assay: Michaelis–Menten kinetics on para‐nitrophenyl acetate, AtDLK2 F167A; assay type: biochemical; settings: substrate pNP acetate
[12] = molecular target: T3, AtKAI2; assay: Michaelis–Menten kinetics on para‐nitrophenyl acetate, AtKAI2; assay type: biochemical; settings: substrate pNP acetate
[13] = substrate: CC(=O)Oc1ccc([N+](=O)[O-])cc1; assay: Michaelis–Menten kinetics on para‐nitrophenyl acetate, AtD14; assay type: biochemical, Arabidopsis thaliana; settings: other: AtD14, substrate pNP acetate; pH 7.0
[14] = substrate: CC(=O)Oc1ccc([N+](=O)[O-])cc1; assay: Michaelis–Menten kinetics on para‐nitrophenyl acetate, AtDLK2 wt; assay type: biochemical, Arabidopsis thaliana; settings: other: AtDLK2 wt, substrate pNP acetate; pH 7.0
[15] = substrate: CC(=O)Oc1ccc([N+](=O)[O-])cc1; assay: Michaelis–Menten kinetics on para‐nitrophenyl acetate, AtDLK2 F167A; assay type: biochemical, Arabidopsis thaliana; settings: other: AtDLK2 F167A, substrate pNP acetate; pH 7.0
[16] = substrate: CC(=O)Oc1ccc([N+](=O)[O-])cc1; assay: Michaelis–Menten kinetics on para‐nitrophenyl acetate, AtDLK2 F167L; assay type: biochemical, Arabidopsis thaliana; settings: other: AtDLK2 F167L, substrate pNP acetate; pH 7.0
[17] = substrate: CC(=O)Oc1ccc([N+](=O)[O-])cc1; assay: Michaelis–Menten kinetics on para‐nitrophenyl acetate, AtKAI2; assay type: biochemical, Arabidopsis thaliana; settings: other: AtKAI2, substrate pNP acetate; pH 7.0
[18] = 100 μM concentration of 1, pNP acetate as substrate

With (−)‐5‐deoxystrigol as the molecule, how does the “hydrolytic activity of AtDLK2 (in words)” value [1] read?
Its value is “moderate hydrolytic activity; also recorded: poor but detectable hydrolytic activity”.

And the “reaction of AtDLK2 in DSF experiments (in words)” value [2]?
Its value is “able to react”.

Which “retained activity of AtD14” value [3, 18] does the source give for `CC1(c2ccccc2)CC(C)(C)N2C(=O)C(=O)c3cccc1c32` (stereo not shown) [Compound 1, 4,4,6‐Trimethyl‐6‐phenyl‐5,6‐dihydro‐4H‐pyrrolo[3,2,1‐ij]quinoline‐1,2‐dione] here?
Its value is 84%.

And the “decrease of AtD14's enzymatic activity” value ([3]; 1 at concentrations of 12.5 μM or higher)?
Its value is “slight decrease”.

What about the “inhibition of the enzymatic activity of AtD14 (in words)” value [3] of the same molecule?
The value was “only marginally inhibits”.

And the “inhibition of the enzymatic activity of AtD14 (in words)” value ([3]; listed as compound 1)?
The value was “only marginally decreasing”.

What about the “retained activity of AtKAI2” value [4, 18] of the same molecule?
Its value is 95%.

And the “decrease of AtKAI2's activity” value ([4]; 1 at concentrations of 50 μM or higher)?
The value was “marginal decrease”.

What about the “inhibition of the enzymatic activity of AtKAI2 (in words)” value [4] of the same molecule?
Its value is “only marginally inhibits”.

What about the “inhibition of the enzymatic activity of AtKAI2 (in words)” value ([4]; listed as compound 1) of the same molecule?
The value was “only marginally decreasing”.

Which results are given for `CC1=C[C@H](O/C=C2/C(=O)O[C@@H]3c4ccccc4C[C@H]23)OC1=O` (racemic) [rac‐GR24]?
rac‐GR24‐induced destabilization in DSF [5]: no or marginal; rac‐GR24‐induced destabilization in DSF [6]: no or marginal; rac‐GR24‐induced destabilization in DSF [7]: no or marginal; rac‐GR24‐induced destabilization in DSF [8]: clearly destabilize; turnover rate of AtD14 [9]: 1 molecule/3 min

What does the source list for `CC(=O)Oc1ccc([N+](=O)[O-])cc1` [pNP acetate, para‐nitrophenyl acetate]?
catalytic efficiency of AtDLK2 relative to AtD14 [10]: 625 times higher; catalytic efficiency of AtDLK2 relative to AtKAI2 [10]: 6.7 times higher; turnover number (kcat) [11]: 67 molecules per second; catalytic efficiency of AtKAI2 relative to AtD14 [12]: 94 times higher

B1: AtD14 (Arabidopsis thaliana) (protein)
chain: T2 sequence (Q9SQR3 1-267)
For B1, which Km [13] is on record?
The Km was 2.00 ± 0.16 × 10^−2 M.

And the kcat [13]?
Its kcat is 3.2 ± 0.06 s⁻¹.

And the kcat/Km [13]?
Its kcat/Km is 160 ± 12 M⁻¹ s⁻¹.

B2: AtDLK2 wt (Arabidopsis thaliana) (protein)
chain: T1 sequence (F4J6L0 1-273)
For B2, which Km [14] is on record?
Its Km is 2.58 ± 0.10 × 10^−4 M.

And the kcat [14]?
The kcat was 26.6 ± 0.7 s⁻¹.

And the kcat/Km [14]?
Its kcat/Km is 103000 ± 4000 M⁻¹ s⁻¹.

B3: AtDLK2 F167A (Arabidopsis thaliana; F167A) (protein)
chain: T1 sequence (F4J6L0 1-273) with F167A
For B3, which Km [15] is on record?
The Km was 2.78 ± 0.08 × 10^−4 M.

And the kcat [15]?
Its kcat is 66.9 ± 0.6 s⁻¹.

What about the kcat/Km [15] of the same molecule?
The kcat/Km was 241000 ± 7000 M⁻¹ s⁻¹.

B4: AtDLK2 F167L (Arabidopsis thaliana; F167L) (protein)
chain: T1 sequence (F4J6L0 1-273) with F167L
For B4, which Km [16] is on record?
Its Km is 2.53 ± 0.16 × 10^−4 M.

And the kcat [16]?
Its kcat is 69.8 ± 1.5 s⁻¹.

And the kcat/Km [16]?
The kcat/Km was 276000 ± 17000 M⁻¹ s⁻¹.

B5: AtKAI2 (Arabidopsis thaliana) (protein)
chain: T3 sequence (Q9SZU7 1-270)
Which Km [17] does the source give for B5 here?
Its Km is 1.56 ± 0.06 × 10^−3 M.

And the kcat [17]?
Its kcat is 23.6 ± 0.6 s⁻¹.

What about the kcat/Km [17] of the same molecule?
Its kcat/Km is 15100 ± 600 M⁻¹ s⁻¹.

Source: publication PMC9470386 (Plant Direct, 2022)
